Experiments:
PDE6C [1] = target: T1, PDE6C (Homo sapiens, UniProt P51160); assay: PDE6 fluorescent; format: biochemical; conditions: PDE6C vs PDE5A1
human recombinant PDE5A1 = human recombinant PDE5A1 (Homo sapiens, UniProt O76074); assay: PDE5 fluorescent; format: biochemical
In short: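 Reactions ran 60 min at room temperature with 0.1-0.45 ng PDE5, 100 nM FAM-cGMP or FAM-cAMP substrate and test compound. Binding agent was then added for 60 min at room temperature, and fluorescence was read at ex 485/em 528 nm and converted to polarisation. Each concentration was run in duplicate. Activity was normalised between no compound (100%) and no enzyme and no compound (0%). IC50 came from sigmoidal non-linear regression; values are average ± S.E.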

AD mouse models = conditions: pharmacological treatment of two different AD mouse models; cited from earlier work
[2] = tested on: cGMP levels in the hippocampus of mice; conditions: dosed at 3 mg/kg; cited from earlier work
PDE6C [3] = target: T1, PDE6C; conditions: read-out: PDE6C IC50; recombinant human enzyme; cited from earlier work
[4] = tested on: hippocampal long-term potentiation (LTP); assay: Hippocampal slice LTP electrophysiology, acute bath perfusion; format: cell-based, mice; conditions: 50 nM bath perfusion
[5] = tested on: cGMP levels in the hippocampus of mice; assay: Hippocampal cGMP levels after foot shock; format: in vivo; conditions: WT mice, 3 mg/kg ip, 180 s after foot shock; not significant (p = 0.097)
In short: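 Male and female C57Bl6 mice, 2-3 months old (20-25 g), received 3 mg/kg i.p. in 2% DMSO & 2% Tween, or vehicle alone. Foot shock was given 30 min later. Mice were killed by cervical dislocation and decapitation 10 s, 1 min or 3 min after shock. Hippocampi were snap-frozen. cGMP was measured by enzyme immunoassay in duplicate and normalised to BCA protein. n=3 per group; t-test/2-way ANOVA.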

T1 sequence (P51160 whole entry): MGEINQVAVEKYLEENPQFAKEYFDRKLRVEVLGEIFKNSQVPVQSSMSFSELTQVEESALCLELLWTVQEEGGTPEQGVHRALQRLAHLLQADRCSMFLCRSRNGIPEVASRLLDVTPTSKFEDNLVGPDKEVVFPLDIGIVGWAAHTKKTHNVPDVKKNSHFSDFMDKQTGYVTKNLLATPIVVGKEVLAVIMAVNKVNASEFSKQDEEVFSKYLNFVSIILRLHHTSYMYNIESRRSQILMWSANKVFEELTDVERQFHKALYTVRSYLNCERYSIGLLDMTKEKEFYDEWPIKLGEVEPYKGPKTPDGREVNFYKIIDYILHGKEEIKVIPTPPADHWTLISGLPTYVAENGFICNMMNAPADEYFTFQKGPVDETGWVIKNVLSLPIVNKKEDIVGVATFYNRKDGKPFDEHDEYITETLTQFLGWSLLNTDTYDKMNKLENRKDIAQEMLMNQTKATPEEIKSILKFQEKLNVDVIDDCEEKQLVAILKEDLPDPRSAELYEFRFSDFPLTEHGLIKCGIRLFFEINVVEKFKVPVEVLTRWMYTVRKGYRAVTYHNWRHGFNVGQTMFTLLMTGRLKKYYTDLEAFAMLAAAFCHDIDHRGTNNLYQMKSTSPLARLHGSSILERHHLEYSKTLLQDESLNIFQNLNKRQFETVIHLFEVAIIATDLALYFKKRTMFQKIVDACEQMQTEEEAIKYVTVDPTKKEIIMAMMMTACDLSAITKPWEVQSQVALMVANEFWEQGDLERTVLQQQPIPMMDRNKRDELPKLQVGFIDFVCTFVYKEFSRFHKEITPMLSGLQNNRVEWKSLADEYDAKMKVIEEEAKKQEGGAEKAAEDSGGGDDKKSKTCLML

With `CCN1Cc2nc3ccc(C#N)cc3c(NCc3ccc(OC)c(Cl)c3)c2C1=O` [compound 24a, 9-((3-Chloro-4-methoxybenzyl)amino)-2-ethyl-1-oxo-2,3-dihydro-1H-pyrrolo[3,4-b]quinoline-7-carbonitrile] the “selectivity for PDE5 versus PDE6” value (PDE6C [1]) was ~ 100 fold.
In the case of `COc1ccc(CNc2c3c(nc4ccccc24)CCN(C(C)=O)C3)cc1Cl` [17a, 1-(10-((3-Chloro-4-methoxybenzyl)amino)-3,4-dihydrobenzo[b][1,6]naphthyridin-2(1H)-yl)ethan-1-one], the IC50 (human recombinant PDE5A1) is reported as 110 ± 3.3 nM.
In the case of `COc1ccc(CNc2c(CO)cnc3c(C4CC4)cc(C#N)cc23)cc1Cl` [compound 1], the learning and memory (AD mouse models) is given as “rescues learning and memory”, the “cGMP in the hippocampus of mice” value [2] is given as “elevation” and the IC50 (PDE6C [3]) is given as 339 nM.
With `COc1ccc(CNc2c3c(nc4ccc(C#N)cc24)CCN(C(C)=O)C3)cc1Cl` [compound 6c, 2-Acetyl-10-[(3-chloro-4-methoxybenzyl)amino]-1,2,3,4-tetrahydrobenzo[b][1,6]naphthyridine-8-carbonitrile] the “effect on LTP in WT slices” value [4] was “did not have any effect” and the “increase of hippocampal cGMP levels” value [5] was “slight increase”.

Source: PMC9614283 (Journal of medicinal chemistry, 2017)
